pIC50: −log10 of the molar value.
Tests used:
[1] = molecular target: T1, Interstitial collagenase (Homo sapiens) (UniProt P03956); settings: at 1 mM;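 further: recombinant human enzyme, with inhibition measured after 30 min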
T1 sequence (whole entry): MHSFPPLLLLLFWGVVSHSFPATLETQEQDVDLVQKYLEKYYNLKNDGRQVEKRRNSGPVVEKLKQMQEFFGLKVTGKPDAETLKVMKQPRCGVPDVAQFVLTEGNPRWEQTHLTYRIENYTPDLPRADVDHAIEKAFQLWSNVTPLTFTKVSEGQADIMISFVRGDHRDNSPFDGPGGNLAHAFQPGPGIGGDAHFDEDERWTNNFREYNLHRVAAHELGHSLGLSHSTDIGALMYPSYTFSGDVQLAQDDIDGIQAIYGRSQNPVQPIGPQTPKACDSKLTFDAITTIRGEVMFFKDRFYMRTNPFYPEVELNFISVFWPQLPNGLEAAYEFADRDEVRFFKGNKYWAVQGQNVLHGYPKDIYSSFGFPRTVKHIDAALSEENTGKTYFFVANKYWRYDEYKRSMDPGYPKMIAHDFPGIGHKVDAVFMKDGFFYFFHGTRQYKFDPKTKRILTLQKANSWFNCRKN

[2] = molecular target: T2, Tyrosinase (Agaricus bisporus) (UniProt O42713); settings: at 1 mM;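 further: inhibition measured at 10 min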
T2 sequence (whole entry): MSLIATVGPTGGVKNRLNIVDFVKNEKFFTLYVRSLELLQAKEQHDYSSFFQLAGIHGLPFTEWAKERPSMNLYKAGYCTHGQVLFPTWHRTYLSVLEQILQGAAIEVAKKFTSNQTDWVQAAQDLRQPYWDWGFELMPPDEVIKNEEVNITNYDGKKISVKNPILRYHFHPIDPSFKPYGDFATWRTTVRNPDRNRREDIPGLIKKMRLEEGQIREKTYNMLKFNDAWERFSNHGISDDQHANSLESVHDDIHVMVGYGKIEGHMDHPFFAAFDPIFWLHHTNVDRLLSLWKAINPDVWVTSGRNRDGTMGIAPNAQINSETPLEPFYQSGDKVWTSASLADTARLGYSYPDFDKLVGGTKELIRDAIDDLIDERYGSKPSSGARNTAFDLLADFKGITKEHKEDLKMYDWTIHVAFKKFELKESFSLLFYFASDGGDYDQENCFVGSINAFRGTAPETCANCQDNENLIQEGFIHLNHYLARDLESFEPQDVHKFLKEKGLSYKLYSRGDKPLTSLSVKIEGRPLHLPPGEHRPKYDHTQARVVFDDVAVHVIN

[3] = molecular target: T3, 72 kDa type IV collagenase (Homo sapiens, UniProt P08253); settings: at 1 mM
Target sequence in this assay (P08253 110-660 limits assumed): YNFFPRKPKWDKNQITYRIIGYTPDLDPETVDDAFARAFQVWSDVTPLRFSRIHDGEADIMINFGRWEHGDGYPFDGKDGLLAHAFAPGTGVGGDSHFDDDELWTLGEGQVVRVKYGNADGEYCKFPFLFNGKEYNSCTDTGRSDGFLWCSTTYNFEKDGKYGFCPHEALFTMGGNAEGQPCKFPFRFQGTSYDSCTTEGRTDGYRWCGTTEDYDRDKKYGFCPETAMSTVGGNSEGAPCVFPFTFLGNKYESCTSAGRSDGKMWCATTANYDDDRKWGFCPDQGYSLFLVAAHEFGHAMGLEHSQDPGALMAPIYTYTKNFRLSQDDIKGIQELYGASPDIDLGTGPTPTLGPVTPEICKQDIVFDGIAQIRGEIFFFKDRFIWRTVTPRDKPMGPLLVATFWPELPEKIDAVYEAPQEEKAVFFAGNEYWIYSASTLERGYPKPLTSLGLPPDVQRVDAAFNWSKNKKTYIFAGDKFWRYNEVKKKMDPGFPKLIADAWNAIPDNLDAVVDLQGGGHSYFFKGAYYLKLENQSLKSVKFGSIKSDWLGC

[4] = molecular target: T3, 72 kDa type IV collagenase; assay: Inhibition of human recombinant MMP2 after 30 mins
Outline: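 Enzyme (1.16 U) preincubated 30 min at 37 °C with fragment in 50 mM HEPES, 10 mM CaCl2, 0.05% Brij-35, pH 7.5. Fluorogenic Mca peptide substrate (4 μM final) then added. Rate of fluorescence increase compared with no-inhibitor control (100%). Single-point 25 μM final for the 8-hydroxyquinoline sublibrary. IC50 fitted to dose-response curves from serial dilutions of DMSO stocks.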
Target sequence in this assay (P08253 whole entry): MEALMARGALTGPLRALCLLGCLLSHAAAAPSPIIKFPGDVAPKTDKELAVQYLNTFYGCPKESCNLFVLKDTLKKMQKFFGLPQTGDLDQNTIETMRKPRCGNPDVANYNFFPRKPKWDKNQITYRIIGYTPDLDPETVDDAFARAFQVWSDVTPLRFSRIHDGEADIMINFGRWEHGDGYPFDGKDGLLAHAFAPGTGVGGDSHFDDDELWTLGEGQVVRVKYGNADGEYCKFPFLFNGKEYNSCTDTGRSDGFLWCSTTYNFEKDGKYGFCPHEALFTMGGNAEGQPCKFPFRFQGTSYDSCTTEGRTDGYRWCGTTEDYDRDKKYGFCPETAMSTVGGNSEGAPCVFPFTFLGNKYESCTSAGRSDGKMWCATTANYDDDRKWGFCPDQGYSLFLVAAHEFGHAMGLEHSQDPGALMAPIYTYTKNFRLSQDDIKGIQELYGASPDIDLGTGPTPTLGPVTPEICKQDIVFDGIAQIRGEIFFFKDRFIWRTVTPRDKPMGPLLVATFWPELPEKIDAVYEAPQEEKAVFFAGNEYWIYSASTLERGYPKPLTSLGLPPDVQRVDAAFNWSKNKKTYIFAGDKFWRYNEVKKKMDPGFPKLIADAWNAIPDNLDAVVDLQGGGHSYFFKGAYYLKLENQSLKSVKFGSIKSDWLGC

SMILES	inhibition [1] [%]	inhibition [2] [%]	inhibition [3] [%]	pIC50 [4]
Cc1occ(O)c(=O)c1C(=O)O	60	96	56	–
CC(=O)C(C)C(C)=O	10	67	-3	–
Cc1nc(O)nc(O)c1C	11	32	5	–
O=C(O)c1cc(F)ccc1O	-7	98	-2	–
Cc1cc(=O)c(O)c(CCl)o1	53	96	44	–
Nc1[nH]cnc2ncnc1-2	17	11	-1	–
O=C(O)c1ccccc1O	-1	97	12	–
Nc1cc(=O)nc(N)[nH]1	3	18	6	–
Cc1cc(=O)c(O)co1	37	86	37	–
O=C(O)c1ccccn1	3	74	25	–
O=C(O)c1ccc(F)cc1O	14	97	-8	–
O=C(O)c1ccc(C(=O)O)nc1	0	98	-5	–
O=C(O)c1cccc(C(=O)O)n1	7	99	-6	–
[O-][n+]1cccc2cccc(O)c21	70	29	62	–
c1ccc(CNCc2ccccn2)nc1	73	69	100	–
C1CNCCNCCN1	105	68	100	–
O=c1occcc1O	74	77	66	–
CCCCc1ccc(C(=O)O)nc1	58	75	43	–

SMILES	inhibition [1] [%]	inhibition [2] [%]	inhibition [3] [%]	pIC50 [4]
O=C(O)c1cccc(O)c1O	17	88	-1	–
CCn1ccc(=O)c(O)c1C	19	9	16	–
Nc1ccc(C(=O)O)c(O)c1	-7	55	-1	–
O=C(O)c1cccc(Br)n1	11	90	-4	–
O=C(O)c1cccc[n+]1[O-]	10	88	1	–
O=C(O)c1nccc2ccccc12	32	72	42	–
O=c1ccocc1O	48	38	48	–
Oc1ncccn1	100	92	24	–
Cc1ccc(S(N)(=O)=O)cc1	11	70	-2	–
CC(=O)C1CCCC1=O (centres undefined)	38	83	20	–
Cc1cccc(C(=O)O)c1O	10	96	1	–
Cn1cccc(O)c1=O	17	-6	4	–
O=c1cc(CCl)occ1O	67	94	65	–
Cc1cc(O)nc(C)n1	10	-10	2	–
Cc1cc(O)nc(O)n1	13	-4	-7	–
O=C(O)c1ncccc1O	55	87	58	–
O=c1cccccc1O [TROPOLONE]	100	90	89	3.84
Cc1ccc(O)c(C(=O)O)c1	28	98	65	–
